Results taken from publication PMC10692386 (Acta Pharmaceutica Sinica. B, 2023).
Values after ≈ are worked out from the molar mass of the structure shown.

Assays:
HIV-1 mutant Y181C = experiment: Anti-HIV-1 efficacy against mutant Y181C in MT-4 cells; format: cell-based; conditions: Human immunodeficiency virus 1, MT4, read-out: EC50 Y181C
Outline: (§1)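 MT-4 cells were infected with HIV-1 RT mutant strains. EC50 was the concentration giving 50% protection against viral cytopathicity, averaged from at least three independent experiments. Cytotoxicity in mock-infected cultures was read by MTT.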

[1] = system: HIV-1 mutant K103N + Y181C; experiment: Anti-HIV-1 efficacy against mutant K103N + Y181C in MT-4 cells; format: cell-based; conditions: Human immunodeficiency virus 1, MT4, read-out: EC50 K103N + Y181C
Outline: as §1

[2] = Cytotoxicity in mock-infected MT-4 cell cultures; format: cell-based; conditions: human, mock-infected MT-4 cells
HIV-1 mutant K103N = experiment: Anti-HIV-1 efficacy against mutant K103N in MT-4 cells; format: cell-based; conditions: Human immunodeficiency virus 1, MT4, read-out: EC50 K103N
Outline: as §1

WT HIV-1 = experiment: Anti-HIV-1 activity in MT-4 cells infected with HIV-1; format: cell-based; conditions: for EC50: Human immunodeficiency virus 1, MT4; for SI: selectivity index, the ratio of CC50/EC50, WT HIV-1
HIV-1 mutant Y188L = experiment: Anti-HIV-1 efficacy against mutant Y188L in MT-4 cells; format: cell-based; conditions: Human immunodeficiency virus 1, MT4, read-out: EC50 Y188L
Outline: as §1

HIV-1 mutant L100I = experiment: Anti-HIV-1 efficacy against mutant L100I in MT-4 cells; format: cell-based; conditions: Human immunodeficiency virus 1, MT4, read-out: EC50 L100I
Outline: as §1

HIV-1 mutant E138K = experiment: Anti-HIV-1 efficacy against mutant E138K in MT-4 cells; format: cell-based; conditions: Human immunodeficiency virus 1, MT4, read-out: EC50 E138K
Outline: as §1

WT HIV-1 RT = WT HIV-1 RT (Human immunodeficiency virus type 1 group M subtype B, UniProt P03366); experiment: Inhibition of WT HIV-1 RT; format: biochemical
Aqueous solubility = format: physicochemical
hERG potassium channels = hERG potassium channels (Homo sapiens, UniProt Q12809); experiment: hERG channel Qpatch assay in CHO-hERG cells; format: cell-based
CYP2C19 = CYP2C19 (Homo sapiens, UniProt P33261); experiment: biochemical
CYP2C9 = CYP2C9 (Homo sapiens, UniProt P11712); experiment: Cytochrome P450 inhibition assay, CYP2C9; format: in vitro ADME
Acute toxicity assay = format: in vivo, ICR mice; conditions: single intragastric administration of 1.2 g/kg
Outline: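 ICR mice, 24–28 g, aged 5–6 weeks (4 male, 4 female), were randomised into 4 groups. Test compound was given as a single intragastric dose. Body weight, behaviour and coat colour were followed for 14 days. Mice were then euthanised, and kidney, lung, spleen, liver, heart and brain were HE-stained for histology.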

[3] = system: K103N, L100I, E138K, Y181C, and K103N + Y181C; experiment: Anti-HIV-1 efficacy against mutant panel; format: cell-based; conditions: Human immunodeficiency virus 1, read-out: EC50 value range
Outline: as §1

CYP2D6 = CYP2D6 (Homo sapiens, UniProt P10635); experiment: Cytochrome P450 inhibition assay, CYP2D6; format: in vitro ADME
CYP1A2 = biological target: T1, CYP1A2 (Homo sapiens, UniProt P05177); experiment: Cytochrome P450 inhibition assay, CYP1A2; format: in vitro ADME
T1 sequence (P05177 1-516): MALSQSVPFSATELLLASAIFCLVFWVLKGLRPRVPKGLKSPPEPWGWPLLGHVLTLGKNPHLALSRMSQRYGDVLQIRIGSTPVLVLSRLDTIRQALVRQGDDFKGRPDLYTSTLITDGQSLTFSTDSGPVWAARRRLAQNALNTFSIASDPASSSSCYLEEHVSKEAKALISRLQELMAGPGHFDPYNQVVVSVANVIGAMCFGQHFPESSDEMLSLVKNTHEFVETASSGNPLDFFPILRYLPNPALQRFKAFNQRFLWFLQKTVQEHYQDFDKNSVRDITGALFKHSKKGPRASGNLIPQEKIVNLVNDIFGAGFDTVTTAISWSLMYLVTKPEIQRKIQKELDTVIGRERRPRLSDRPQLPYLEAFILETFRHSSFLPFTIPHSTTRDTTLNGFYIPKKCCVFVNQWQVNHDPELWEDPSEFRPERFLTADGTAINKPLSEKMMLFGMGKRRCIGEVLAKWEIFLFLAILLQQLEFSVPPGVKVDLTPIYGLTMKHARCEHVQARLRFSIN

CYP3A4 = CYP3A4 (Homo sapiens, UniProt P08684); experiment: Cytochrome P450 inhibition assay, CYP3A4; format: in vitro ADME
[4] = PK study in Sprague-Dawley rats; format: in vivo; conditions: rat, plasma
Outline: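 Six SD rats, 180–220 g, were fasted 12 h and randomised into an intravenous arm (1 mg/kg) and an intragastric arm. Blood was drawn from pre-dose to 720 min into heparin, and plasma was stored at −80 °C. Plasma was precipitated with acetonitrile, dried under nitrogen, reconstituted and assayed by HPLC-MS/MS. PK parameters and bioavailability came from concentration–time data.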

CYP2D6, sequence (P10635 whole entry): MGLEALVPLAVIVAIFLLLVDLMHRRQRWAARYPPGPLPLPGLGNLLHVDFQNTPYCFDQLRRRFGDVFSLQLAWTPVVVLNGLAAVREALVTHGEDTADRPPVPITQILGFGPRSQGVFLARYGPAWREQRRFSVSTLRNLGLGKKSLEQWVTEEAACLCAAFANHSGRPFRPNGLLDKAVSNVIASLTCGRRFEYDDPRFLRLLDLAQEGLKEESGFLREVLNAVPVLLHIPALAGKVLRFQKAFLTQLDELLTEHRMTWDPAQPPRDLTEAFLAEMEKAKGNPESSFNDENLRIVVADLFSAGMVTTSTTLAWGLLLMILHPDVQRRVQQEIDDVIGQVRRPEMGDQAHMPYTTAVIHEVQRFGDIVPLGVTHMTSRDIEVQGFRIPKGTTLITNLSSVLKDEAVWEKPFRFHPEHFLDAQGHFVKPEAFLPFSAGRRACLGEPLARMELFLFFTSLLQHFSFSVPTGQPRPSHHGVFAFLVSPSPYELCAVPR
CYP2C19, sequence (P33261 whole entry): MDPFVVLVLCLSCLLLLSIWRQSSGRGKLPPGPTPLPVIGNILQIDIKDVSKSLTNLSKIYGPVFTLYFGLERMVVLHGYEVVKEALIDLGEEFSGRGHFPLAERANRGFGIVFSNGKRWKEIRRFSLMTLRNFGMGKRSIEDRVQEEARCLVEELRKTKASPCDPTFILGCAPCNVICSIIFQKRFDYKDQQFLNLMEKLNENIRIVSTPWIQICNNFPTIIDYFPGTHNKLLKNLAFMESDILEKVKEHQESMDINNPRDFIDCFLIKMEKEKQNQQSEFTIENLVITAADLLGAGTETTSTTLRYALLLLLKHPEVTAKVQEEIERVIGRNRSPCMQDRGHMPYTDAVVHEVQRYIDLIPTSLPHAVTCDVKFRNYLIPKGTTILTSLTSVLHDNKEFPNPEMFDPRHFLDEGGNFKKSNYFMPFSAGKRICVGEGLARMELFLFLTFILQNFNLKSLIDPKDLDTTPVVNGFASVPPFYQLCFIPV
CYP2C9, sequence (P11712 whole entry): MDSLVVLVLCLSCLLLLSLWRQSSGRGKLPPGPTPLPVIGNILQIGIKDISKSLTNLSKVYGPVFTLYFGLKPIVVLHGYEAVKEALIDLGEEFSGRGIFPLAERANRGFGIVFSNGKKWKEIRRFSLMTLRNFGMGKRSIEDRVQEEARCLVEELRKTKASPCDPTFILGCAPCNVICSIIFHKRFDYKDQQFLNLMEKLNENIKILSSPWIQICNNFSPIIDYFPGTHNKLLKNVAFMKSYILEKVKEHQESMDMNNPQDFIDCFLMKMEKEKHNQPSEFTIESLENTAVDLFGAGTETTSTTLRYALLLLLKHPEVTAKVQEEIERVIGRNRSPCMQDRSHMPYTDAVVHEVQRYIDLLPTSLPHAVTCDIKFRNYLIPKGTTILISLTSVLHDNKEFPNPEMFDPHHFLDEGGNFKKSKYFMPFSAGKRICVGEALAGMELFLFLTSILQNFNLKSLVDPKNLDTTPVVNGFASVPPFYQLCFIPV
CYP3A4, sequence (P08684 whole entry): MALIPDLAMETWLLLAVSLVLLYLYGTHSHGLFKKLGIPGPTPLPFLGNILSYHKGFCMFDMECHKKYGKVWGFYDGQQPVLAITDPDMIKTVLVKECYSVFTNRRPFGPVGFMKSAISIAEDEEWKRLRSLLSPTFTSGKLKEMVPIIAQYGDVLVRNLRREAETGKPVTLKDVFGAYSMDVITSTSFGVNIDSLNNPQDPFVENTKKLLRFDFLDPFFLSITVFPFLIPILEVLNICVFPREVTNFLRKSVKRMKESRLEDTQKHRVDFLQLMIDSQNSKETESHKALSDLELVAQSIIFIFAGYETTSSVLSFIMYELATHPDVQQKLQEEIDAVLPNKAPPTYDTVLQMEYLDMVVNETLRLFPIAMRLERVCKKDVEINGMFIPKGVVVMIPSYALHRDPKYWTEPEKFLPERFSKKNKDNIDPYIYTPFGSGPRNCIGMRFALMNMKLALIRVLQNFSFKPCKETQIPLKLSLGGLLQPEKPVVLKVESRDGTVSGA
hERG potassium channels, sequence (Q12809 whole entry): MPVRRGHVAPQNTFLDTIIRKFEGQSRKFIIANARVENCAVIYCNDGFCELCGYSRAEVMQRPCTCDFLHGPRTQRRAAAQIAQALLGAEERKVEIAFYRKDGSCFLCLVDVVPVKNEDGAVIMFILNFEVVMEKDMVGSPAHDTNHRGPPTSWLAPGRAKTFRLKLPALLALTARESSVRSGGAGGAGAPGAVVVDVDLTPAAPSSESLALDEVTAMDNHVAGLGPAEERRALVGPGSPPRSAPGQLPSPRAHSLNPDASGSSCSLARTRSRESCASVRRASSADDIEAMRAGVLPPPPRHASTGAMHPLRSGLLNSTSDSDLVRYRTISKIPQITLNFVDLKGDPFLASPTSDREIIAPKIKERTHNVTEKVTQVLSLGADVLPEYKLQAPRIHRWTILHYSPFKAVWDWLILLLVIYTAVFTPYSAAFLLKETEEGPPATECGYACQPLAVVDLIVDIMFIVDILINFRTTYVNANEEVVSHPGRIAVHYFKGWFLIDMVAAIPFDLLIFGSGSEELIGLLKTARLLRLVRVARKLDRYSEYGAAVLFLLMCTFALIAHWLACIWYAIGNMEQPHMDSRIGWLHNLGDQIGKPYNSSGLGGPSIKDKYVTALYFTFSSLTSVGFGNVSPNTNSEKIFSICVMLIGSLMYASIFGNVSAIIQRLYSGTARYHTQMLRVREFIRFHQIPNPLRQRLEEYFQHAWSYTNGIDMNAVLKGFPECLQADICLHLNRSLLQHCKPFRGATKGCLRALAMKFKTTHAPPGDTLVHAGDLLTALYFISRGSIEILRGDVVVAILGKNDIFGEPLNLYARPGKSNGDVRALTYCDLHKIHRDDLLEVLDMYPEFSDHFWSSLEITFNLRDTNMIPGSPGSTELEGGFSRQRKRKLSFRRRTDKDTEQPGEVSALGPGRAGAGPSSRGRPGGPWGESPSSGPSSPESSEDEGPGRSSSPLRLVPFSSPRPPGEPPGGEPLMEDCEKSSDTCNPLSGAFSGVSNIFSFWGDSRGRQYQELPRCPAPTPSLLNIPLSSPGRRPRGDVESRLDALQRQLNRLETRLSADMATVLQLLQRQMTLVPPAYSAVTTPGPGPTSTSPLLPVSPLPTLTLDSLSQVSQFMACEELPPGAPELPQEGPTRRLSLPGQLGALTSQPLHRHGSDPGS

## Cn1c(Cn2ccc(C(F)(F)F)c(Oc3cncc(Cl)c3)c2=O)n[nH]c1=O [7a]
HIV-1 mutant Y181C
  EC50: 1790 ± 580 nM
[1]
  EC50: 18300 ± 11400 nM
[2]
  CC50: > 311000 nM
HIV-1 mutant K103N
  EC50: 1220 ± 560 nM
WT HIV-1
  EC50: 550 ± 230 nM
  SI: >563
HIV-1 mutant Y188L
  EC50: 122000 ± 62100 nM
HIV-1 mutant L100I
  EC50: 930 ± 510 nM
HIV-1 mutant E138K
  EC50: 610 ± 40 nM
WT HIV-1 RT
  IC50: 1140 ± 43 nM

## Cn1c(Cn2ccc(C(F)(F)F)c(Oc3cncc(Br)c3)c2=O)n[nH]c1=O [7e]
HIV-1 mutant Y181C
  EC50: 850 ± 150 nM
[1]
  EC50: 12300 ± 8120 nM
[2]
  CC50: > 280000 nM
HIV-1 mutant K103N
  EC50: 950 ± 270 nM
WT HIV-1
  EC50: 490 ± 120 nM
  SI: >573
HIV-1 mutant Y188L
  EC50: 39000 ± 5330 nM
HIV-1 mutant L100I
  EC50: 680 ± 220 nM
HIV-1 mutant E138K
  EC50: 620 ± 220 nM
WT HIV-1 RT
  IC50: 740 ± 30 nM

## Cc1cncc(Oc2c(C(F)(F)F)ccn(Cc3n[nH]c(=O)n3C)c2=O)c1 [7h]
HIV-1 mutant Y181C
  EC50: 1780 ± 100 nM
[1]
  EC50: 16100 ± 7330 nM
[2]
  CC50: > 328000 nM
HIV-1 mutant K103N
  EC50: 1200 ± 180 nM
WT HIV-1
  EC50: 530 ± 160 nM
  SI: >616
HIV-1 mutant Y188L
  EC50: 196000 ± 12100 nM
HIV-1 mutant L100I
  EC50: 550 ± 330 nM
HIV-1 mutant E138K
  EC50: 770 ± 40 nM
WT HIV-1 RT
  IC50: 1030 ± 140 nM

## Cn1c(Cn2ccc(C(F)(F)F)c(Oc3cncc4ccccc34)c2=O)n[nH]c1=O [7u]
HIV-1 mutant Y181C
  EC50: 1560 ± 490 nM
[1]
  EC50: 34000 ± 13000 nM
[2]
  CC50: 277000 ± 10100 nM
HIV-1 mutant K103N
  EC50: 3010 ± 1420 nM
WT HIV-1
  EC50: 890 ± 230 nM
  SI: 309.52
HIV-1 mutant Y188L
  EC50: > 250000 nM
HIV-1 mutant L100I
  EC50: 500 ± 220 nM
HIV-1 mutant E138K
  EC50: 900 ± 290 nM
WT HIV-1 RT
  IC50: 4380 ± 350 nM

## Cn1c(Cn2ccc(C(F)(F)F)c(Oc3cccc4cnccc34)c2=O)n[nH]c1=O [7w]
Aqueous solubility; pH 2, aqueous buffer
  solubility: 4470 µg/mL (≈ 10700 µM)
Aqueous solubility; pH 7, aqueous buffer
  solubility: 38 µg/mL (≈ 91.1 µM)
Aqueous solubility; pH 7.4, aqueous buffer
  solubility: 53 µg/mL (≈ 127 µM)
HIV-1 mutant Y181C
  EC50: 50 ± 11 nM
hERG potassium channels
  IC50: > 40000 nM
CYP2C19
  IC50: 26800 nM
CYP2C9
  IC50: 19600 nM
[1]
  EC50: 140 ± 90 nM
Acute toxicity assay; after 14 days
  Pathological damage of six main organs (HE staining): no obvious pathological damage
Acute toxicity assay; observed 14 days
  Behavior and weight: normal behavior and weight
  Mortality: did not result in any fatalities
[3]
  EC50: 35 to 140 nM
[2]
  CC50: 274000 ± 10600 nM
HIV-1 mutant K103N
  EC50: 71 ± 19 nM
WT HIV-1
  EC50: 22 ± 10 nM
  SI: 12,497.73
HIV-1 mutant Y188L
  EC50: 5350 ± 2150 nM
HIV-1 mutant L100I
  EC50: 38 ± 17 nM
CYP2D6
  IC50: > 50000 nM
CYP1A2
  IC50: > 50000 nM
CYP3A4
  IC50: > 50000 nM
[4]; iv, 1 mg/kg
  Cmax: 456 ± 51.1 ng/mL
  Tmax: 4.98 min
  half-life: 17.4 ± 12.6 min
[4]; iv, 1 mg/kg, AUC0‒t, 1.0 mg/kg (i.v.)
  AUC: 229 ± 45.3 ng·h/mL
[4]; iv, 1 mg/kg, AUC0‒∞, 1.0 mg/kg (i.v.)
  AUC: 230 ± 46 ng·h/mL
[4]; iv, 1 mg/kg, MRT0‒t, 1.0 mg/kg (i.v.)
  MRT: 21.1 ± 2.5 min
[4]; iv, 1 mg/kg, MRT0‒∞, 1.0 mg/kg (i.v.)
  MRT: 22 ± 28 min
[4]; po, 5 mg/kg
  Cmax: 2888 ± 9.71 ng/mL
  Tmax: 25 ± 8.64 min
  bioavailability: 27.1 ± 0.0219%
  half-life: 107 ± 17.4 min
[4]; po, 5 mg/kg, AUC0‒t, 5.0 mg/kg (p.o.)
  AUC: 304 ± 24.5 ng·h/mL
[4]; po, 5 mg/kg, AUC0‒∞, 5.0 mg/kg (p.o.)
  AUC: 312 ± 25.3 ng·h/mL
[4]; po, 5 mg/kg, MRT0‒t, 5.0 mg/kg (p.o.)
  MRT: 70.2 ± 9.18 min
[4]; po, 5 mg/kg, MRT0‒∞, 5.0 mg/kg (p.o.)
  MRT: 85.2 ± 8.4 min
HIV-1 mutant E138K
  EC50: 49 ± 13 nM
WT HIV-1 RT
  IC50: 120 ± 7 nM

## Cn1c(Cn2ccc(C(F)(F)F)c(Oc3cc(Cl)cc(C#N)c3)c2=O)n[nH]c1=O [DOR, doravirine, reference compound]
HIV-1 mutant Y181C
  EC50: 25 ± 2.3 nM
[1]
  EC50: 142 ± 57 nM
[2]
  CC50: 293240 ± 170 nM
HIV-1 mutant K103N
  EC50: 42 ± 1.3 nM
WT HIV-1
  EC50: 13 ± 4 nM
HIV-1 mutant Y188L
  EC50: 500 ± 150 nM
HIV-1 mutant L100I
  EC50: 6.6 ± 1.7 nM
HIV-1 mutant E138K
  EC50: 7.5 ± 2.6 nM
WT HIV-1 RT
  IC50: 44 ± 5 nM

## COc1ccc2c(c1)[C@]13CCCC[C@@H]1[C@H](C2)N(C)CC3 [Dextromethorphan, reference compound]
CYP2D6
  IC50: 48.2 nM

## Cc1cc(C#N)cc(C)c1Oc1nc(Nc2ccc(C#N)cc2)nc(N)c1Br [ETR, etravirine, reference compound]
HIV-1 mutant Y181C
  EC50: 19 ± 9 nM
[1]
  EC50: 31 ± 9 nM
[2]
  CC50: > 4600 nM
HIV-1 mutant K103N
  EC50: 2 nM
WT HIV-1
  EC50: 2.9 ± 2 nM
  SI: >1600
HIV-1 mutant Y188L
  EC50: 18 ± 8 nM
HIV-1 mutant L100I
  EC50: 6 ± 4 nM
HIV-1 mutant E138K
  EC50: 6 ± 1 nM
